For assay [1], the system named is BT-20. Briefly: (§1) Cytotoxic effect on ER-negative BT20 cell proliferation. It is filed as functional. The conditions noted are these: Homo sapiens. Put shortly:
(§2)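 ER-negative BT20 cells, no E2, test compound at 3–10 μM for 6 days. DNA read as percent of untreated control. IC30 is the concentration inhibiting growth by 30%; percent inhibition taken at 10⁻⁵ M. Means of two experiments, triplicate wells.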

The subject of assay [2] is BT-20. Described as §1. Format: functional, Homo sapiens. Also noted: concentration or dose not given beside the values. The gist of the method:
as §2

The target of assay [3] is Estrogen receptor (Bos taurus) (UniProt Q9XSB5+P49884). Nature of the assay: Relative binding affinity for calf uterus estrogen receptor after 2 hr at 0 degree C. It is filed as protein assay. Put shortly:
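Calf uterus cytosol ER incubated 2 h at 0 °C with [6,7-3H]-17β-estradiol and competitor. RBA given relative to estradiol (=100%), mean of at least four determinations.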

The subject of assay [4] is MCF7S. Nature of the assay: Cytostatic activity against MCF-7 cell proliferation. It is filed as functional, Homo sapiens. Also noted: concentration or dose not given beside the values. Put shortly:
(§3)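 MCF-7 cells in phenol red-free charcoal-treated medium given 10⁻⁶ M E2 plus test compound (3–10 μM), 6 days of growth. DNA expressed as percent of E2-treated cells. IC30 is the concentration giving 30% inhibition. Percent inhibition taken at 10⁻⁵ M, or at 10⁻⁶ M in a second series. Means of two experiments.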

In assay [5] the test system is MCF7S. Nature of the assay: Cytotoxic effect on MCF-7 cell proliferation. Format: functional. The settings on record: Homo sapiens. The gist of the method:
as §3

For assay [6], the system named is MCF7S. Nature of the assay: Agonistic activity in MCF-7 cell proliferation. Format: functional, Homo sapiens. Put shortly:
(§4)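 MCF-7 cells grown in phenol red-free medium with 5% dextran-coated charcoal-treated serum, tested 10 pM to 1 μM. DNA content read after growth. Agonism expressed relative to the maximum response with E2 (=100%), whatever the concentration. EC50 (50% of maximum response) taken from two separate experiments.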

Assay [7] has as its system MCF7S. Nature of the assay: (§5) Antagonist activity against MCF-7 cell proliferation. Format: functional, Homo sapiens. The gist of the method: (§6)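 Phenol red-free MCF-7 cultures with 5% dextran-coated charcoal-treated serum, stimulated by 0.1 nM E2. Proliferation read as DNA content after 8 days relative to E2 alone. Percent antagonism is the inhibition at 10⁻⁶ M test compound versus 10⁻¹⁰ M E2. IC50 (50% of maximum response) from two separate experiments.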

Assay [8] relates to MCF7S. Nature of the assay: Agonist activity against MCF-7 cell proliferation. It is filed as functional, cell-based. The conditions noted are these: Homo sapiens. The gist of the method: as §4
The species entered for assay [9] is Rattus norvegicus. Nature of the assay: Percent stimulation or inhibition of protein kinase C III activity for protamine sulfate in the presence of EGTA. Also noted: concentration or dose not given beside the values. The conditions noted are these: values are per cent of control. Put shortly:
(§7)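 Rat brain type III (α) PKC, purified, with protamine sulfate as substrate and 0.5 mM EGTA in place of Ca2+, phosphatidylserine and diolein; 5 mM magnesium acetate, 10 μM [32P]ATP. Most compounds at 10⁻⁴ M; percent of control activity.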

For assay [10], the target named is T1, Protein kinase C, PKC; classical (Rattus norvegicus) (UniProt P05696+P68403+P63319). Nature of the assay: Percent stimulation or inhibition of protein kinase C with [Ca2+] for phosphatidylserine (PS). It is filed as protein assay. Put shortly: (§8)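 Purified type III (α) PKC from rat brain soluble fraction. Substrate calf thymus H1 histone with 0.1 mM Ca2+, 5 mM magnesium acetate, 10 μM [32P]ATP and 2 μg/mL phosphatidylserine, no diolein. Most compounds at 10⁻⁴ M, given as percent of control activity.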

The target of assay [11] is T1, Protein kinase C, PKC; classical (Rattus norvegicus). Nature of the assay: The percent stimulation or inhibition of protein kinase C III activity was determined for phosphatidylserine (PS) and diolein(PS+DO) in the presence of [Ca2+]. Format: protein assay. Also noted: concentration or dose not given beside the values. The conditions noted are these: values are per cent of control. Put shortly: (§9)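 Type III (α) PKC purified from rat brain soluble fraction, assayed with calf thymus H1 histone, 0.1 mM Ca2+, 5 mM magnesium acetate, 10 μM [32P]ATP, 2 μg/mL phosphatidylserine plus 0.2 μg/mL diolein. Compounds mostly at 10⁻⁴ M; activity expressed as percent of control.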

Assay [12] has the same target. Briefly: (§10) Percent stimulation or inhibition of protein kinase C with [Ca2+] for phosphatidylserine and diolein(PS+DO). Format: protein assay. Also noted: concentration or dose not given beside the values. The conditions noted are these: values are per cent of control. The gist of the method: as §9
Assay [13] shares this target. Described as §10. The conditions noted are these: for residual activity: values are per cent of control. It is filed as protein assay. Put shortly:
as §9

For assay [14], the species on record is Rattus norvegicus. Briefly: Percent stimulation or inhibition of protein kinase C with EGTA for protamine sulfate. The conditions noted are these: concentration not given here. Put shortly: as §7
The subject of assay [15] is MCF7S. The assay is described as §5. The settings on record: Homo sapiens. It is filed as functional, cell-based. Put shortly:
as §6

The target of assay [16] is T1, Protein kinase C, PKC; classical (Rattus norvegicus). Nature of the assay: Percent stimulation or inhibition of protein kinase C III activity for phosphatidylserine (PS) in the presence of [Ca2+]. Format: protein assay. Also noted: concentration or dose not given beside the values. The conditions noted are these: values are per cent of control. Put shortly: as §8

Assay [17] concerns MCF7S. Briefly: Cytostatic activity against MCF-7 cell proliferation. Format: functional, Homo sapiens. Put shortly: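 MCF7 (ER-positive) human breast cancer cells grown in 24-well plates in phenol red-free medium with 5% dextran-coated charcoal, with 10⁻⁶ M E₂ added. Cells exposed to compound for 6 days, then DNA measured and expressed as percent of E₂-alone DNA. Triplicate wells per experiment; values are means of two experiments.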

The structures appear in SMILES notation. Bounds are passed on as bounds.

A word on the IC30: it is the concentration at which the effect reaches the 30% level. By Inhibition is commonly meant the drop in the measured response relative to a control, in per cent. For orientation: EC50 means the concentration giving half of the maximal effect. In general, inhibition refers to the percentage by which the read-out fell short of the control. By IC50 is commonly meant the concentration that inhibits the measured activity by half.

For the compound `CC(C)N(CCOc1ccc(C(C#N)=C(c2ccccc2)c2ccccc2)cc1)C(C)C`, the concentration for an effect of 30% (IC30) in the assay on BT-20 [1] was 9 µM; with MCF7S [5], 10 µM. The Inhibition came to 36% in the assay with BT-20 [2] and 30% with MCF7S [4]. The compound further displayed an RBA in assay [3] of 0.1%. The compound also displayed an Agonism in the assay with MCF7S [6] of 93%. Besides, the Antagonism in the assay on MCF7S [7] was 10%. The EC50 in the assay with MCF7S [8] was 0.011 µM. The figures for the residual activity (in the assay filed under Rattus norvegicus [9]; in [10] (values are per cent of control); in assay [11]) were 103%, 46% and 23%, respectively.

`Cc1ccc(/C(=C(\C#N)c2ccccc2)c2ccc(O)cc2)cc1`: in the assay with MCF7S [4], the Inhibition is 60%. In addition, the Agonism in the assay with MCF7S [6] is 53%. Besides, the residual activity in assay [12] is 87%; in assay [13], 87%; in assay [10] (values are per cent of control), 119%.

The compound `CN(C)c1ccc(C(=C(C#N)c2ccccc2)c2ccc(N(C)C)cc2)cc1` came in with an Inhibition with MCF7S [4] of 48%. In the assay with MCF7S [6], this compound gave an Agonism of 85%. The residual activity in the assay filed under Rattus norvegicus [9] amounted to 88%. Besides, the inhibition in assay [13] (concentration not given here) was 57%; in the assay listed under Rattus norvegicus [14], 88%.

Regarding `CC(C)C=C(c1ccc(O)cc1)c1ccc(O)cc1`, in the assay on BT-20 [1], the 30% effect level (IC30) was put at 8.4 µM. Besides, the Inhibition with BT-20 [2] is on record as 40%; in the assay on MCF7S [4], 22%. The same compound yielded an RBA in assay [3] of 58%. The compound also showed an Agonism in the assay with MCF7S [6] of 65%. For the same compound, the Antagonism in the assay on MCF7S [7] stood at 5%. Moreover, it took 0.018 µM to reach a half-maximal effect in the assay on MCF7S [8] (EC50). The figures for the residual activity (in the assay filed under Rattus norvegicus [9]; in [11]) were 95% and 70%, respectively.

On to `CC(C)C(Cl)=C(c1ccc(O)cc1)c1ccc(O)cc1`, for which, in the assay with BT-20 [1], it took 7.6 µM to reach the 30% level (IC30). The Inhibition in the assay on BT-20 [2] came to 45%; in the assay on MCF7S [4] it was 30%. Moreover, the RBA in assay [3] came out at 70%. In the assay on MCF7S [6], the Agonism is 96%. This compound also returned an Antagonism with MCF7S [7] of 12%. In addition, the EC50 with MCF7S [8] is 0.00016 µM. Also, the residual activity stood at 85% in the assay filed under Rattus norvegicus [9] and 83% in assay [11].

`CCN(CC)CCOc1ccc(C(C#N)=C(c2ccc(O)cc2)c2ccc(O)cc2)cc1`: the IC30 in the assay on BT-20 [1] stood at 3 µM; in the assay with MCF7S [5], 6 µM. For the same compound, the Inhibition came to 50% in the assay on BT-20 [2] and 68% with MCF7S [4]. This compound returned an IC50 in the assay on MCF7S [15] of 0.2 µM. The same compound came in with an Agonism with MCF7S [6] of 45%. In the assay on MCF7S [7], the Antagonism is 50%. This compound also gave an EC50 in the assay with MCF7S [8] of 0.0008 µM. Moreover, the residual activity in the assay filed under Rattus norvegicus [9] worked out at 105%; in assay [11], 0%; in [16], 7%.

In turn, `Cc1ccc(/C(=C(\C#N)c2ccc(O)cc2)c2ccc(O)cc2)cc1` gave an Inhibition with MCF7S [4] of 54%. Besides, the Agonism in the assay with MCF7S [6] is listed as 73%. Also, the residual activity in [12] was found to be 68%; in assay [13] it was 68%; in assay [10] (values are per cent of control), 88%.

As to `CC(C)CCOc1ccc(C(=C(C#N)c2ccccc2)c2ccc(OCCC(C)C)cc2)cc1`, the concentration for an effect of 30% (IC30) was 9 µM in the assay with BT-20 [1] and over 10 µM with MCF7S [5]. Besides, the results for the Inhibition in the assay with BT-20 [2] and with MCF7S [4] were 37% and 3%, respectively. The compound further registered an IC50 with MCF7S [15] of over 1 µM. This compound also came in with an Agonism in the assay with MCF7S [6] of 0%. This compound displayed an Antagonism in the assay with MCF7S [7] of 0%. This compound also displayed an EC50 in the assay with MCF7S [8] of over 1 µM. The values for the residual activity (in the assay listed under Rattus norvegicus [9]; in assay [11]; in assay [16]) were 78%, 86% and 118%, respectively.

In the case of `CC/C(=C(/c1ccc(O)cc1)c1ccc(OCCN(C)C)cc1)c1ccccc1`, in the assay on MCF7S [17], the Inhibition came out at 74%. In the assay with MCF7S [6], the Agonism is 61%. Also, the residual activity in the assay filed under Rattus norvegicus [9] was 100%; in assay [11], 14%; in assay [16] it was 32%.

The compound `CCN(CC)CCOc1ccc(/C(=C(/C#N)c2ccccc2)c2ccc(O)cc2)cc1` gave an Inhibition with MCF7S [4] of 77%. The compound further had an Agonism with MCF7S [6] of 16%. Besides, the residual activity came out at 2% in assay [12], 20% in assay [10] and 20% in assay [16].

Compound `NCC(=C(c1ccc(O)cc1)c1ccc(O)cc1)c1ccccc1` yielded an IC30 with BT-20 [1] of 20 µM. The Inhibition in the assay with BT-20 [2] worked out at 24%; in the assay on MCF7S [4], 19%. The RBA in assay [3] was found to be 9.7%. In the assay on MCF7S [6], this compound gave an Agonism of 76%. For the same compound, the Antagonism in the assay on MCF7S [7] stood at 20%. In the assay on MCF7S [8], the half-maximal effective concentration (EC50) came out at 0.00014 µM. Moreover, the values for the residual activity (in the assay listed under Rattus norvegicus [9]; in assay [11]; in [16]) were 20%, 53% and 78%, respectively.

Compound `CC/C(=C(/c1ccccc1)c1ccc(OCCN(C)C)cc1)c1ccccc1` displayed an Inhibition in the assay with MCF7S [4] of 79%. This compound showed an Agonism in the assay on MCF7S [6] of 100%. Moreover, the residual activity in [12] is 30%; in [10], 36%; in [16], 36%.

In the case of `CC(C)N(CCOc1ccc(C(=C(C#N)c2ccccc2)c2ccc(OCCN(C(C)C)C(C)C)cc2)cc1)C(C)C`, the values for the concentration for an effect of 30% (IC30) with BT-20 [1] and in the assay on MCF7S [5] were 3.2 µM and 2.7 µM, respectively. The Inhibition with BT-20 [2] came out at 89%; with MCF7S [4], 97%. In addition, the RBA in assay [3] was 0.03%. For the same compound, in the assay on MCF7S [15], the IC50 turned out to be 0.325 µM. This compound had an Agonism with MCF7S [6] of 29%. Besides, the Antagonism in the assay with MCF7S [7] is reported as 79%. Moreover, in the assay with MCF7S [8], the EC50 amounted to 0.00084 µM. Further, the residual activity in the assay listed under Rattus norvegicus [9] was found to be 85%; in [11], 8%; in assay [16], 18%.

Source of the values: ChEMBL document CHEMBL1126156, “Multivariate analysis by the minimum spanning tree method of the structural determinants of diphenylethylenes and triphenylacrylonitriles implicated in estrogen receptor binding, protein kinase C activity, and MCF7 cell proliferation” (J Med Chem, 1992).
